The source made the active and inactive calls. No cut-off for these calls is given here.
How the values were obtained:
[1] = test system: MDA-MB-231; assay: cells; format: functional; conditions: Homo sapiens, MDA-MB-231, 72 h
[2] = test system: A549; assay: cells; format: functional; conditions: Homo sapiens, A549, 72 h
[3] = target: Histone deacetylase; assay: Inhibition of HDAC in human HeLa cell nuclear extracts using Ac-Arg-Gly-Lys(Ac)-AMC substrate by fluorimetry; format: protein assay
[4] = test system: HepG2; assay: cells; format: functional; conditions: Homo sapiens, HepG2, 72 h
[5] = test system: COLO 205; assay: cells; format: functional; conditions: Homo sapiens, COLO 205, 72 h
[6] = test system: OVCAR-3; assay: cells; format: functional; conditions: Homo sapiens, OVCAR-3, 72 h
[7] = target: Histone deacetylase (Homo sapiens) (UniProt Q13547+O15379+Q9UBN7+Q92769+Q9UQL6+Q8WUI4+Q9BY41+Q96DB2+P56524+Q9UKV0+Q969S8); assay: Inhibition of HDAC in human MDA-MB-231 cells assessed as stimulation of histone H3 acetylation at 5 uM incubated for 24 hrs by Western blot; format: cell-based
Outline: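 MDA-MB-231 cells in 35-mm dishes, dosed 24 h at graded concentrations, then trypsinized and PBS-washed. Lysed in RIPA (50 mM Tris-HCl pH 7.5, protease and phosphatase inhibitors) for 30 min at 4 °C, then cleared at 12,000g. Lysate, 60 μg protein by BCA, run on SDS-PAGE and PVDF. Blotted with anti-acetyl-histone H3 and HRP anti-rabbit, read by ECL.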

[8] = test system: SW-620; assay: cells; format: functional; conditions: Homo sapiens, SW-620, 72 h
[9] = test system: K562; assay: cells; format: functional; conditions: Homo sapiens, K562, 72 h
[10] = test system: PC-3; assay: cells; format: functional; conditions: Homo sapiens, PC-3, 72 h

| Compound | GI50 [1] | GI50 [2] | IC50 [3] | GI50 [4] | GI50 [5] | GI50 [6] | histone H3 acetylation activity (active/not active) [7] | GI50 [8] | GI50 [9] | GI50 [10] |
| --- | --- | --- | --- | --- | --- | --- | --- | --- | --- | --- |
| CC(c1nc2ccccc2o1)n1cc(/C=C/C(=O)NO)nn1 (racemic) | 1200 nM | 2400 nM | 86 nM | 2900 nM | – | – | – | – | – | – |
| NC(=O)CCC(c1nc2ccccc2o1)n1cc(/C=C/C(=O)NO)nn1 (racemic) | 9500 nM | 21800 nM | 49 nM | 14000 nM | – | – | – | – | – | – |
| CCC(C)C(c1nc2ccccc2o1)n1cc(/C=C/C(=O)NO)nn1 (racemic) | 190 nM | 520 nM | 4 nM | 1700 nM | – | – | – | – | – | – |
| O=C(/C=C/c1cn(Cc2nc3ccccc3s2)nn1)NO | – | 2100 nM | 41 nM | 8800 nM | 1500 nM | 3600 nM | inactive | 1500 nM | 2600 nM | 2900 nM |

Second part, the compound after the results:

| GI50 [1] | GI50 [2] | IC50 [3] | GI50 [4] | GI50 [5] | GI50 [6] | histone H3 acetylation activity (active/not active) [7] | GI50 [8] | GI50 [9] | GI50 [10] | Compound |
| --- | --- | --- | --- | --- | --- | --- | --- | --- | --- | --- |
| 1400 nM | 4700 nM | 105 nM | 6100 nM | 1100 nM | 1900 nM | Active | 1200 nM | 720 nM | 1600 nM | O=C(/C=C/c1cn(Cc2nc3ccccc3o2)nn1)NO |
| – | 1900 nM | 104 nM | 3200 nM | 1100 nM | 1100 nM | – | 480 nM | 550 nM | 1300 nM | O=C(/C=C/c1cn(C/C=C/c2ccccc2)nn1)NO |
| 5500 nM | 4400 nM | 219 nM | 5900 nM | – | – | – | – | – | – | O=C(/C=C/c1cn(C(Cc2ccccc2)c2nc3ccccc3o2)nn1)NO (racemic) |
